Columns and labels:
[1] = biological target: T1, Ras guanyl-releasing protein 3 (Homo sapiens, UniProt Q8IV61); experiment: Activation of RasGRP3 in human Ramos cells assessed as ERK1/2 phosphorylation after 30 mins by immunoblot method; type: cell-based
T1 sequence (Q8IV61 whole entry): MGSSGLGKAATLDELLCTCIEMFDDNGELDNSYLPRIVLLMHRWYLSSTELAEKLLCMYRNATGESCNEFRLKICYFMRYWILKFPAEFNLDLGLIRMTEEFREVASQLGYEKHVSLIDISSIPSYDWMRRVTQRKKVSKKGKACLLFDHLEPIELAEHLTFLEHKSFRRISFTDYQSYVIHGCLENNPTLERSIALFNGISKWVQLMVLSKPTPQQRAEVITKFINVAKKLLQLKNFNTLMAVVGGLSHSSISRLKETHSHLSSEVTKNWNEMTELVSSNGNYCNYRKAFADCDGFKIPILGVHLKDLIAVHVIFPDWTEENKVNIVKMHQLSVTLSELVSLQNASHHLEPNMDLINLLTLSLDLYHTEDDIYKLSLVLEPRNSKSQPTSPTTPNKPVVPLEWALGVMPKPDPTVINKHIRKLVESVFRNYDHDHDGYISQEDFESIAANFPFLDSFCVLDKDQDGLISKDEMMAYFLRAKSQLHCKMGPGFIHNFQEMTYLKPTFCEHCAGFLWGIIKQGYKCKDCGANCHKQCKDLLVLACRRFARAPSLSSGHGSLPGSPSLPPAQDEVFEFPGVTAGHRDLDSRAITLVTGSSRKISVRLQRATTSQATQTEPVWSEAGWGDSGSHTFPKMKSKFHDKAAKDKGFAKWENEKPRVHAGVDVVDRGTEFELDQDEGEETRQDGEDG
Outline: (§1)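 Cells expressing GFP-RasGRP1/3 (HEK293 or LNCaP, 48 h after plating, transfected; expression checked by fluorescence 24-48 h later) or Ramos with endogenous RasGRP3 treated with half-log increasing concentrations (max 10 µM), 1000 nM PMA or DMSO, 37 °C, 30 min, 5% CO2. RasGTP by Raf1 RBD bead pulldown and anti-Pan-Ras immunoblot; pERK by western blot. Band intensities normalized to 1000 nM PMA; EC50 from n = 3.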

Homo sapiens [2] = species on record: Homo sapiens; experiment: Selectivity ratio of EC50 for PKCdelta (unknown origin) expressed in HEK293 cells harboring GFP-tagged RasGRP3 to EC50 for GFP-tagged RasGRP3 (unknown origin) expressed in HEK293 cells assessed as ERK1/2 phosphorylation; type: cell-based
[3] = biological target: T1, Ras guanyl-releasing protein 3; experiment: Activation of GFP-tagged RasGRP3 (unknown origin) expressed in human LNCAP cells assessed as ERK1/2 phosphorylation after 30 mins by immunoblot method; type: cell-based; outline: as §1
[4] = biological target: T2, Protein kinase C delta type (Homo sapiens, UniProt Q05655); experiment: Activation of PKCdelta (unknown origin) expressed in HEK293 cells harboring GFP-tagged RasGRP3 assessed as phosphorylation at ser299 residues after 30 mins by immunoblot method; type: cell-based
T2 sequence (Q05655 whole entry): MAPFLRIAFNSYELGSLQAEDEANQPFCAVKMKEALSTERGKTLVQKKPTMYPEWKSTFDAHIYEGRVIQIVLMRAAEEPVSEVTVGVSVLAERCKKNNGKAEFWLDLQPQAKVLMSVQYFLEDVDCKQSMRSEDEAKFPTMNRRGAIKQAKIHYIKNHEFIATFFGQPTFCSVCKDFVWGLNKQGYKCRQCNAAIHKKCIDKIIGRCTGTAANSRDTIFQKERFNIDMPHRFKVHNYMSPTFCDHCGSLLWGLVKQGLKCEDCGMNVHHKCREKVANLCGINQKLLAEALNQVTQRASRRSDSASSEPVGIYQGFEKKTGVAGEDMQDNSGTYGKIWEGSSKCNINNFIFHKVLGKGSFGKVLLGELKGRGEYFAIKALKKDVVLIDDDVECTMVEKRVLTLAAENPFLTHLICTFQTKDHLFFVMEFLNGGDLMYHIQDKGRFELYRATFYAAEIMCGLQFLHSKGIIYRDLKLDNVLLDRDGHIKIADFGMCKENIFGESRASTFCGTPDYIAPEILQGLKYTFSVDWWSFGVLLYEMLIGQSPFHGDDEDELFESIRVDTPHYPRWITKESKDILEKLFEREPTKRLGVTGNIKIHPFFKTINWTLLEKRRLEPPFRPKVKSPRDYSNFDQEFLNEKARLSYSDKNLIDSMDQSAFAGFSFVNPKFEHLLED
Outline: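 Cells are GFP-RasGRP3-transfected HEK293, grown in EMEM + 10% FBS. Exposed 30 min at 37 °C, 5% CO2, to half-log concentrations up to 10 µM, 1000 nM PMA or DMSO. Lysed in RIPA with protease and phosphatase inhibitors. 50 µg protein run on 10% SDS-PAGE and blotted for phospho-PKCδ S299; anti-GFP used as loading control. Signal normalised to 1000 nM PMA. EC50 is the mean of n = 3.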

[5] = biological target: T3, Protein kinase C epsilon type (Homo sapiens, UniProt Q02156); experiment: Displacement of [3H]PDBu from full length recombinant human PKCepsilon expressed in baculovirus expression system after 5 mins by scintillation counting
T3 sequence (Q02156 whole entry): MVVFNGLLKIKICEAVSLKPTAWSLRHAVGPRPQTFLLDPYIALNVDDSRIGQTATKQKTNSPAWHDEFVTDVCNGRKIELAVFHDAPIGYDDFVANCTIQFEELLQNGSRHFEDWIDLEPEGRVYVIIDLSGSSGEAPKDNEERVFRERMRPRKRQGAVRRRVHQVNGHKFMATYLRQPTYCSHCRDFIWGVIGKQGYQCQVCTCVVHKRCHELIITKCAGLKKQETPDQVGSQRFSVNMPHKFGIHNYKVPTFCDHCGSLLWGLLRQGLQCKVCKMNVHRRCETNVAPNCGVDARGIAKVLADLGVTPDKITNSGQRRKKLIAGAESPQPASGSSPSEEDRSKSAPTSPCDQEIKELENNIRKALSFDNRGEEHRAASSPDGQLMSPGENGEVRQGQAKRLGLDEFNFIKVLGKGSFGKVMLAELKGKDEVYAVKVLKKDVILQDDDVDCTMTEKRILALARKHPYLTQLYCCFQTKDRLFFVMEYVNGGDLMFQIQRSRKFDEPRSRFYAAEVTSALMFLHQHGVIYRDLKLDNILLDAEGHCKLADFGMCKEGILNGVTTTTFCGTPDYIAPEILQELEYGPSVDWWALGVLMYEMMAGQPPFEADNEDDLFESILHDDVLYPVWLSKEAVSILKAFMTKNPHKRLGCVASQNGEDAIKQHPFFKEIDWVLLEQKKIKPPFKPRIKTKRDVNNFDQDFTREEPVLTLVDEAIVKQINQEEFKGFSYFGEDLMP
Outline: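 Competition of [3H]PDBu binding by polyethylene glycol precipitation, with 100 µg/ml phosphatidylserine and ≤0.003% Triton X-100, 5 min at 37 °C. Proteins: full-length purified human PKCα, PKCε; full-length RasGRP1; MBP-RasGRP3 from E. coli BL21(DE3) induced with 0.3 mM IPTG 6 h at room temperature. Ki mean ± SEM of ≥2 experiments, triplicate points.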

[6] = biological target: T2, Protein kinase C delta type; experiment: Activation of PKCdelta (unknown origin) expressed in human LNCAP cells harboring GFP-tagged RasGRP1 assessed as phosphorylation at ser299 residues after 30 mins by immunoblot method; type: cell-based
Outline: (§2)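 PKCδ activation read as phospho-S299 on western blots of lysates (50 µg protein, 10% SDS-PAGE, milk blocking, anti-PKCδS299 overnight). Cells: GFP-RasGRP1/3-transfected HEK293 or LNCaP, or Ramos, treated 30 min at 37 °C with half-log doses (maximum 10 µM), 1000 nM PMA or DMSO. Scanned intensities normalized to 1000 nM PMA; EC50 mean ± SEM, n = 3; values above 10 µM extrapolated.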

Homo sapiens [7] = species on record: Homo sapiens; experiment: Selectivity ratio of EC50 for PKCdelta in human Ramos cells expressing RasGRP3 to EC50 for RasGRP3 in human Ramos cells; type: cell-based
Homo sapiens [8] = species on record: Homo sapiens; experiment: Selectivity ratio of EC50 for PKCdelta (unknown origin) expressed in HEK293 cells harboring GFP-tagged RasGRP1 to EC50 for GFP-tagged RasGRP1 (unknown origin) expressed in HEK293 cells; type: cell-based
[9] = biological target: T2, Protein kinase C delta type; experiment: Activation of PKCdelta (unknown origin) expressed in HEK293 cells harboring GFP-tagged RasGRP1 assessed as phosphorylation at ser299 residues after 30 mins by immunoblot method; type: cell-based; outline: as §2

EC50 [1]: 6.09 µM
EC50 [3]: 2.98 µM
EC50 [4]: 16.9 µM
Ki [5]: 0.0789 µM
EC50 [6]: 8.03 µM
EC50 [9]: 12.6 µM
SMILES: Cn1cc(/C=C2\CC(CO)(COC(=O)C(C)(C)C)OC2=O)c2ccccc21 (centres undefined)
Ratio EC50 (Homo sapiens [2]): 3.6
Ratio EC50 (Homo sapiens [7]): 28.6
Ratio EC50 (Homo sapiens [8]): 14.7

From ChEMBL document CHEMBL4130626, “α-Arylidene Diacylglycerol-Lactones (DAG-Lactones) as Selective Ras Guanine-Releasing Protein 3 (RasGRP3) Ligands” (J Med Chem, 2018)
